Data taken from ChEMBL document CHEMBL1128374, “Preparation and in vitro activities of ethers of [D-serine]8-cyclosporin” (J Med Chem, 1995).
In brackets after ≈: the same amount, converted by molar mass.

Experiments:
Type in all cases: functional
Mus musculus [1] = species: Mus musculus; experiment: In vitro inhibition of interleukin-2 (IL-2) production induced by stimulating lymphocytes derived from mouse spleens with the […]; conditions: Spleen
In short: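 Compounds added with concanavalin A to the primary culture; supernatants collected at 48 h. IL-2 content measured by growth of IL-2-dependent CTLL cells, read as tritiated thymidine incorporation after 48 h. IC50 determined, with cyclosporin A run in parallel.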

Mus musculus [2] = species: Mus musculus; experiment: In vitro efficacy to suppress lymphocyte proliferation as measured by the incorporation of a labeled precursor ([3H]- thymidine) into DNA in Mixed Lymphocyte reaction (MLR).
In short: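 Cells from spleens of female CBA mice aged 8–10 weeks (ca. 5 x 10^5). Compounds made up at 20 mg/mL in 9:1 (v/v) ethanol/Tween 80, then diluted in saline before adding to medium. Four concentrations per compound across 1.8–1000 ng/mL, in triplicate cultures. IC50 is the calculated concentration giving 50% inhibition of proliferation. Cyclosporin A run in parallel as control.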

Mus musculus [3] = species: Mus musculus; experiment: In vitro efficacy on humoral immune response by Mishell-Dutton assay (MD).
In short: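 Spleen lymphocytes from female OF1 mice (ca. 10 x 10^6) cultured 3 days with sheep erythrocytes (ca. 30 x 10^6) and test compound. Cells then plated on agar with fresh erythrocytes; plaques form by complement lysis. Read-out is the count of antibody-producing plaque-forming cells. Cyclosporin A run in parallel.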

SMILES | IC50 (Mus musculus [1]) [µg/mL] | IC50 (Mus musculus [3]) [µg/mL] | IC50 (Mus musculus [2]) [µg/mL]
C/C=C/C[C@@H](C)[C@@H](O)[C@H]1C(=O)N[C@@H](CC)C(=O)N(C)CC(=O)N(C)[C@@H](CC(C)C)C(=O)N[C@@H](C(C)C)C(=O)N(C)[C@@H](CC(C)C)C(=O)N[C@@H](C)C(=O)N2CC(=O)OC[C@@H]2C(=O)N(C)[C@@H](CC(C)C)C(=O)N(C)[C@@H](CC(C)C)C(=O)N(C)[C@@H](C(C)C)C(=O)N1C | 0.024 (≈ 0.0191 µM) | – | 0.167 (≈ 0.133 µM)
C/C=C/C[C@@H](C)[C@@H](O)[C@H]1C(=O)N[C@@H](CC)C(=O)N(C)CC(=O)N(C)[C@@H](CC(C)C)C(=O)N[C@@H](C(C)C)C(=O)N(C)[C@@H](CC(C)C)C(=O)N[C@@H](C)C(=O)N[C@H](COCCOCC(=O)OC(C)C)C(=O)N(C)[C@@H](CC(C)C)C(=O)N(C)[C@@H](CC(C)C)C(=O)N(C)[C@@H](C(C)C)C(=O)N1C | – | 0.078 (≈ 0.0572 µM) | 0.05 (≈ 0.0367 µM)
C/C=C/C[C@@H](C)[C@@H](O)[C@H]1C(=O)N[C@@H](CC)C(=O)N(C)CC(=O)N(C)[C@@H](CC(C)C)C(=O)N[C@@H](C(C)C)C(=O)N(C)[C@@H](CC(C)C)C(=O)N[C@@H](C)C(=O)N[C@H](COCCOS(=O)(=O)c2ccc(C)cc2)C(=O)N(C)[C@@H](CC(C)C)C(=O)N(C)[C@@H](CC(C)C)C(=O)N(C)[C@@H](C(C)C)C(=O)N1C | 0.014 (≈ 0.00988 µM) | – | 0.05 (≈ 0.0353 µM)
C/C=C/C[C@@H](C)[C@@H](O)[C@H]1C(=O)N[C@@H](CC)C(=O)N(C)CC(=O)N(C)[C@@H](CC(C)C)C(=O)N[C@@H](C(C)C)C(=O)N(C)[C@@H](CC(C)C)C(=O)N[C@@H](C)C(=O)N[C@H](COCCOCCOCC(=O)OC(C)C)C(=O)N(C)[C@@H](CC(C)C)C(=O)N(C)[C@@H](CC(C)C)C(=O)N(C)[C@@H](C(C)C)C(=O)N1C | – | 0.53 (≈ 0.377 µM) | 0.35 (≈ 0.249 µM)
C/C=C/C[C@@H](C)[C@@H](O)[C@H]1C(=O)N[C@@H](CC)C(=O)N(C)CC(=O)N(C)[C@@H](CC(C)C)C(=O)N[C@@H](C(C)C)C(=O)N(C)[C@@H](CC(C)C)C(=O)N[C@@H](C)C(=O)N2CCCC[C@@H]2C(=O)N(C)[C@@H](CC(C)C)C(=O)N(C)[C@@H](CC(C)C)C(=O)N(C)[C@@H](C(C)C)C(=O)N1C | – | – | 0.029 (≈ 0.0233 µM)
C/C=C/C[C@@H](C)[C@@H](O)[C@H]1C(=O)N[C@@H](CC)C(=O)N(C)CC(=O)N(C)[C@@H](CC(C)C)C(=O)N[C@@H](C(C)C)C(=O)N(C)[C@@H](CC(C)C)C(=O)N[C@@H](C)C(=O)N2COC[C@@H]2C(=O)N(C)[C@@H](CC(C)C)C(=O)N(C)[C@@H](CC(C)C)C(=O)N(C)[C@@H](C(C)C)C(=O)N1C | – | – | 0.118 (≈ 0.0959 µM)
C/C=C/C[C@@H](C)[C@@H](O)[C@H]1C(=O)N[C@@H](CC)C(=O)N(C)CC(=O)N(C)[C@@H](CC(C)C)C(=O)N[C@@H](C(C)C)C(=O)N(C)[C@@H](CC(C)C)C(=O)N[C@@H](C)C(=O)N2CCOC[C@@H]2C(=O)N(C)[C@@H](CC(C)C)C(=O)N(C)[C@@H](CC(C)C)C(=O)N(C)[C@@H](C(C)C)C(=O)N1C | 0.003 (≈ 0.00241 µM) | – | 0.006 (≈ 0.00482 µM)
C=C1COC[C@@H]2C(=O)N(C)[C@@H](CC(C)C)C(=O)N(C)[C@@H](CC(C)C)C(=O)N(C)[C@@H](C(C)C)C(=O)N(C)[C@@H]([C@H](O)[C@H](C)C/C=C/C)C(=O)N[C@@H](CC)C(=O)N(C)CC(=O)N(C)[C@@H](CC(C)C)C(=O)N[C@@H](C(C)C)C(=O)N(C)[C@@H](CC(C)C)C(=O)N[C@@H](C)C(=O)N2C1 | 0.012 (≈ 0.00944 µM) | – | 0.036 (≈ 0.0283 µM)
C/C=C/C[C@@H](C)[C@@H](O)[C@H]1C(=O)N[C@@H](CC)C(=O)N(C)CC(=O)N(C)[C@@H](CC(C)C)C(=O)N[C@@H](C(C)C)C(=O)N(C)[C@@H](CC(C)C)C(=O)N[C@@H](C)C(=O)N2CC(OCC)OC[C@@H]2C(=O)N(C)[C@@H](CC(C)C)C(=O)N(C)[C@@H](CC(C)C)C(=O)N(C)[C@@H](C(C)C)C(=O)N1C (mixture of isomers) | 0.01 | – | 0.04

Second part, led by results:

IC50 (Mus musculus [1]) [µg/mL] | IC50 (Mus musculus [3]) [µg/mL] | SMILES | IC50 (Mus musculus [2]) [µg/mL]
– | 0.036 (≈ 0.0279 µM) | C/C=C/C[C@@H](C)[C@@H](O)[C@H]1C(=O)N[C@@H](CC)C(=O)N(C)CC(=O)N(C)[C@@H](CC(C)C)C(=O)N[C@@H](C(C)C)C(=O)N(C)[C@@H](CC(C)C)C(=O)N[C@@H](C)C(=O)N[C@H](COC/C=C/CO)C(=O)N(C)[C@@H](CC(C)C)C(=O)N(C)[C@@H](CC(C)C)C(=O)N(C)[C@@H](C(C)C)C(=O)N1C | 0.07 (≈ 0.0543 µM)
– | 0.023 (≈ 0.0183 µM) | C/C=C/C[C@@H](C)[C@@H](O)[C@H]1C(=O)N[C@@H](CC)C(=O)N(C)CC(=O)N(C)[C@@H](CC(C)C)C(=O)N[C@@H](C(C)C)C(=O)N(C)[C@@H](CC(C)C)C(=O)N[C@@H](C)C(=O)N[C@H](COCC#N)C(=O)N(C)[C@@H](CC(C)C)C(=O)N(C)[C@@H](CC(C)C)C(=O)N(C)[C@@H](C(C)C)C(=O)N1C | 0.01 (≈ 0.00795 µM)
– | 0.078 (≈ 0.0604 µM) | C/C=C/C[C@@H](C)[C@@H](O)[C@H]1C(=O)N[C@@H](CC)C(=O)N(C)CC(=O)N(C)[C@@H](CC(C)C)C(=O)N[C@@H](C(C)C)C(=O)N(C)[C@@H](CC(C)C)C(=O)N[C@@H](C)C(=O)N[C@H](COCC(C)(C)O)C(=O)N(C)[C@@H](CC(C)C)C(=O)N(C)[C@@H](CC(C)C)C(=O)N(C)[C@@H](C(C)C)C(=O)N1C | 0.05 (≈ 0.0387 µM)
– | 0.725 (≈ 0.55 µM) | C/C=C/C[C@@H](C)[C@@H](O)[C@H]1C(=O)N[C@@H](CC)C(=O)N(C)CC(=O)N(C)[C@@H](CC(C)C)C(=O)N[C@@H](C(C)C)C(=O)N(C)[C@@H](CC(C)C)C(=O)N[C@@H](C)C(=O)N[C@H](COCC(=O)OC(C)C)C(=O)N(C)[C@@H](CC(C)C)C(=O)N(C)[C@@H](CC(C)C)C(=O)N(C)[C@@H](C(C)C)C(=O)N1C | 0.1 (≈ 0.0758 µM)
– | 0.065 (≈ 0.0504 µM) | C/C=C/C[C@@H](C)[C@@H](O)[C@H]1C(=O)N[C@@H](CC)C(=O)N(C)CC(=O)N(C)[C@@H](CC(C)C)C(=O)N[C@@H](C(C)C)C(=O)N(C)[C@@H](CC(C)C)C(=O)N[C@@H](C)C(=O)N[C@H](COCC(=O)OC)C(=O)N(C)[C@@H](CC(C)C)C(=O)N(C)[C@@H](CC(C)C)C(=O)N(C)[C@@H](C(C)C)C(=O)N1C | 0.044 (≈ 0.0341 µM)
– | 0.21 (≈ 0.158 µM) | C/C=C/C[C@@H](C)[C@@H](O)[C@H]1C(=O)N[C@@H](CC)C(=O)N(C)CC(=O)N(C)[C@@H](CC(C)C)C(=O)N[C@@H](C(C)C)C(=O)N(C)[C@@H](CC(C)C)C(=O)N[C@@H](C)C(=O)N[C@H](COCCC2OCCCO2)C(=O)N(C)[C@@H](CC(C)C)C(=O)N(C)[C@@H](CC(C)C)C(=O)N(C)[C@@H](C(C)C)C(=O)N1C | 0.12 (≈ 0.09 µM)
– | 0.1 (≈ 0.074 µM) | C/C=C/C[C@@H](C)[C@@H](O)[C@H]1C(=O)N[C@@H](CC)C(=O)N(C)CC(=O)N(C)[C@@H](CC(C)C)C(=O)N[C@@H](C(C)C)C(=O)N(C)[C@@H](CC(C)C)C(=O)N[C@@H](C)C(=O)N[C@H](COCCOCCOCCO)C(=O)N(C)[C@@H](CC(C)C)C(=O)N(C)[C@@H](CC(C)C)C(=O)N(C)[C@@H](C(C)C)C(=O)N1C | 0.47 (≈ 0.348 µM)
– | 0.09 (≈ 0.0697 µM) | C/C=C/C[C@@H](C)[C@@H](O)[C@H]1C(=O)N[C@@H](CC)C(=O)N(C)CC(=O)N(C)[C@@H](CC(C)C)C(=O)N[C@@H](C(C)C)C(=O)N(C)[C@@H](CC(C)C)C(=O)N[C@@H](C)C(=O)N[C@H](COCCCCO)C(=O)N(C)[C@@H](CC(C)C)C(=O)N(C)[C@@H](CC(C)C)C(=O)N(C)[C@@H](C(C)C)C(=O)N1C | 0.094 (≈ 0.0728 µM)
– | 0.24 (≈ 0.178 µM) | C/C=C/C[C@@H](C)[C@@H](O)[C@H]1C(=O)N[C@@H](CC)C(=O)N(C)CC(=O)N(C)[C@@H](CC(C)C)C(=O)N[C@@H](C(C)C)C(=O)N(C)[C@@H](CC(C)C)C(=O)N[C@@H](C)C(=O)N[C@H](COC/C=C/CBr)C(=O)N(C)[C@@H](CC(C)C)C(=O)N(C)[C@@H](CC(C)C)C(=O)N(C)[C@@H](C(C)C)C(=O)N1C | 0.09 (≈ 0.0666 µM)
– | 0.04 (≈ 0.0301 µM) | C/C=C/C[C@@H](C)[C@@H](O)[C@H]1C(=O)N[C@@H](CC)C(=O)N(C)CC(=O)N(C)[C@@H](CC(C)C)C(=O)N[C@@H](C(C)C)C(=O)N(C)[C@@H](CC(C)C)C(=O)N[C@@H](C)C(=O)N[C@H](COC/C=C/COC(C)=O)C(=O)N(C)[C@@H](CC(C)C)C(=O)N(C)[C@@H](CC(C)C)C(=O)N(C)[C@@H](C(C)C)C(=O)N1C | 0.04 (≈ 0.0301 µM)
0.115 (≈ 0.0914 µM) | 0.032 (≈ 0.0254 µM) | C=CCOC[C@H]1NC(=O)[C@H](C)NC(=O)[C@H](CC(C)C)N(C)C(=O)[C@H](C(C)C)NC(=O)[C@H](CC(C)C)N(C)C(=O)CN(C)C(=O)[C@H](CC)NC(=O)[C@H]([C@H](O)[C@H](C)C/C=C/C)N(C)C(=O)[C@H](C(C)C)N(C)C(=O)[C@H](CC(C)C)N(C)C(=O)[C@H](CC(C)C)N(C)C1=O | 0.088 (≈ 0.0699 µM)
– | 0.009 (≈ 0.00705 µM) | C/C=C/C[C@@H](C)[C@@H](O)[C@H]1C(=O)N[C@@H](CC)C(=O)N(C)CC(=O)N(C)[C@@H](CC(C)C)C(=O)N[C@@H](C(C)C)C(=O)N(C)[C@@H](CC(C)C)C(=O)N[C@@H](C)C(=O)N[C@H](COCCCO)C(=O)N(C)[C@@H](CC(C)C)C(=O)N(C)[C@@H](CC(C)C)C(=O)N(C)[C@@H](C(C)C)C(=O)N1C | 0.02 (≈ 0.0157 µM)
– | 0.087 (≈ 0.0676 µM) | C/C=C/C[C@@H](C)[C@@H](O)[C@H]1C(=O)N[C@@H](CC)C(=O)N(C)CC(=O)N(C)[C@@H](CC(C)C)C(=O)N[C@@H](C(C)C)C(=O)N(C)[C@@H](CC(C)C)C(=O)N[C@@H](C)C(=O)N[C@H](COCCN=[N+]=[N-])C(=O)N(C)[C@@H](CC(C)C)C(=O)N(C)[C@@H](CC(C)C)C(=O)N(C)[C@@H](C(C)C)C(=O)N1C | 0.11 (≈ 0.0854 µM)
